Among the data in ChEMBL document CHEMBL1152478, “Design, synthesis, and antifungal activity of triazole and benzotriazole derivatives” (2009) are MIC values, retold here.

Holding throughout (type): functional
The subject of one assay is Microsporum canis. Description: Antifungal activity against Microsporum canis after 48 hrs by agar dilution method. An outline of the steps: (§1)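 Clinical isolates, purified and subcultured on SC, SCC and PDA media before testing. Compounds were dissolved as DMSO stocks and diluted into solid medium (PDA) for agar dilution. Inocula for molds and yeast came from 2- to 7-day mature colonies. The read-out was the minimum inhibitory concentration (MIC).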
(In general: In agar dilution the substance is mixed into plates at graded concentrations.)

A further assay relates to Trichophyton rubrum. Description: Antifungal activity against Trichophyton rubrum after 48 hrs by agar dilution method. In outline: as §1
The test system of another assay is Epidermophyton floccosum. The assay can be described thus: Antifungal activity against Epidermophyton floccosum after 48 hrs by agar dilution method. An outline of the steps:
as §1

In assay [1] the test system is Trichophyton mentagrophytes. The assay can be described thus: Antifungal activity against Trichophyton mentagrophytes after 48 hrs by agar dilution method. In outline:
as §1

In another assay the test system is Candida albicans. Description: Antifungal activity against Candida albicans after 48 hrs by agar dilution method. An outline of the steps:
as §1

What is called MIC is the smallest concentration in the dilution series that meets the test's criterion for growth inhibition. Low values mean inhibition by little substance, high ones a need for much substance.

≈ marks a conversion by molar mass, not a printed value.

With `CCCCCCCCn1nnc2ccccc21`, the minimum inhibitory concentration (MIC) in the assay on Microsporum canis came to 64 µg/mL (≈ 277 µM); with Trichophyton rubrum, 64 µg/mL (≈ 277 µM); in the assay with Epidermophyton floccosum it was 32 µg/mL (≈ 138 µM); in assay [1] it was 64 µg/mL (≈ 277 µM).
Turning to `OC(Cn1cncn1)(Cn1cncn1)c1ccc(F)cc1F` [FLUCONAZOLE], the MIC against Microsporum canis was 16 µg/mL (≈ 52.2 µM); against Candida albicans, 32 µg/mL (≈ 104 µM); with Trichophyton rubrum, 32 µg/mL (≈ 104 µM); against Epidermophyton floccosum it was 0.25 µg/mL (≈ 0.816 µM); in assay [1], 1 µg/mL (≈ 3.27 µM).
`CCCCCn1cncn1`: the MIC (in the assay with Microsporum canis; in the assay on Trichophyton rubrum; with Epidermophyton floccosum; in assay [1]) was 64 µg/mL (≈ 460 µM) in each case.
In the case of `c1ccc(C(c2ccccc2)(c2ccccc2)n2cncn2)cc1`, the MIC against Microsporum canis was found to be 64 µg/mL (≈ 206 µM); in the assay on Trichophyton rubrum it was 64 µg/mL (≈ 206 µM); in the assay on Epidermophyton floccosum, 1 µg/mL (≈ 3.21 µM); in assay [1], 32 µg/mL (≈ 103 µM).
As to `CCCCCn1nnc2ccccc21`, the MIC was 16 µg/mL (≈ 84.5 µM) in the assay on Microsporum canis; 32 µg/mL (≈ 169 µM) against Candida albicans; 32 µg/mL (≈ 169 µM) in the assay on Trichophyton rubrum; 16 µg/mL (≈ 84.5 µM) against Epidermophyton floccosum; 32 µg/mL (≈ 169 µM) in assay [1].
For `COc1ccc(C(c2ccccc2)(c2ccccc2)n2nnc3ccccc32)cc1`, the MIC (with Trichophyton rubrum; against Epidermophyton floccosum; in assay [1]) was 64 µg/mL (≈ 163 µM) throughout.
Regarding `c1ccc(C(c2ccccc2)(c2ccccc2)n2nnc3ccccc32)cc1`, the minimum inhibitory concentration (MIC) in the assay on Candida albicans, with Trichophyton rubrum and against Epidermophyton floccosum was 64 µg/mL (≈ 177 µM) in each case.
On to `Clc1ccccc1C(c1ccccc1)(c1ccccc1)n1ccnc1` [CLOTRIMAZOLE], for which the MIC was determined as 0.065 µg/mL (≈ 0.188 µM) against Microsporum canis; 4 µg/mL (≈ 11.6 µM) in the assay on Candida albicans; 0.5 µg/mL (≈ 1.45 µM) with Trichophyton rubrum; 4 µg/mL (≈ 11.6 µM) against Epidermophyton floccosum; 0.05 µg/mL (≈ 0.145 µM) in assay [1].
With `COc1ccc(C(c2ccccc2)(c2ccccc2)n2cncn2)cc1`, the MIC worked out at 32 µg/mL (≈ 93.7 µM) with Microsporum canis, 32 µg/mL (≈ 93.7 µM) against Trichophyton rubrum, 8 µg/mL (≈ 23.4 µM) with Epidermophyton floccosum and 16 µg/mL (≈ 46.9 µM) in assay [1].
Take `CCCCCCCCn1cncn1`: the MIC in the assay with Microsporum canis was 16 µg/mL (≈ 88.3 µM); in the assay with Candida albicans it was 16 µg/mL (≈ 88.3 µM); in the assay with Trichophyton rubrum it was 16 µg/mL (≈ 88.3 µM); in the assay with Epidermophyton floccosum, 8 µg/mL (≈ 44.1 µM); in assay [1], 16 µg/mL (≈ 88.3 µM).
Take `COc1ccc(C(c2ccccc2)(c2ccc(OC)cc2)n2nnc3ccccc32)cc1`: the MIC turned out to be 32 µg/mL (≈ 75.9 µM) in the assay on Trichophyton rubrum and 64 µg/mL (≈ 152 µM) in assay [1].
